This is a sample that favours compounds with a hit; in the whole collection about 2.6% have one here.
SENP7 inh – inhibitors of human SENP7 protease; recombinant SENP7, Z-RLRGG-aminoluciferin luminescence, 40 min; hit rate 1.5% among 330,000; inhibition, % at 5 µM; Q9BQF6;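 active = inhibition above about 50% at the single test dose, limit read from the data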;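 also: plate controls were DMSO with enzyme for no effect and no enzyme buffer wells for full effect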
UCH37 inh – human UCH37 deubiquitinating enzyme inhibition | Q9Y5K5 | purified proteasome/UCH37, Ub-AMC cleavage fluorescence | AID 588478 | hit rate 0.33% among 330,000 | inhibition, % (test concentration not listed);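 active = mean inhibition over replicate wells above about 20%, limit read from the data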;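 also: 0% = compound-free wells with enzyme and 100% = wells lacking proteasome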
Target sequence (Q9Y5K5 whole entry, looked up): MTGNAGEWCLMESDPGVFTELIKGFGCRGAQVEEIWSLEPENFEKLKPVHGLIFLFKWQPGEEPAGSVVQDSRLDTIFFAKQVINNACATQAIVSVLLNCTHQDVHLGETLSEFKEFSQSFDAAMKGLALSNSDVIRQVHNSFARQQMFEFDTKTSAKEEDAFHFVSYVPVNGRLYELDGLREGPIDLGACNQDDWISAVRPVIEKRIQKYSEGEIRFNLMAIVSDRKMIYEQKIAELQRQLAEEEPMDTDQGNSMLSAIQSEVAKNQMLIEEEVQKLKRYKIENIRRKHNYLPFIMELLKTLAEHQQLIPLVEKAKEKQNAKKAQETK
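Test system – human UCH37 enzyme supplied as purified proteasome complex · Incubation – 30 min preincubation with enzyme, 25 min cleavage at room temperature · Detection – AMC fluorescence from Ub-AMC cleavage, excitation 355 nm, emission 460 nm · Benchmarks – no-proteasome wells (full inhibition) and compound-free wells (no inhibition)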
SENP8 block-1 – SENP8 protease inhibition; Q96LD8; purified SENP8, Z-RLRGG-aminoluciferin cleavage, luminescence; inhibition, % at 10 µM; hit rate 1.2% among 330,000; in the data active = inhibition above about 50%
Target sequence (Q96LD8 whole entry, looked up): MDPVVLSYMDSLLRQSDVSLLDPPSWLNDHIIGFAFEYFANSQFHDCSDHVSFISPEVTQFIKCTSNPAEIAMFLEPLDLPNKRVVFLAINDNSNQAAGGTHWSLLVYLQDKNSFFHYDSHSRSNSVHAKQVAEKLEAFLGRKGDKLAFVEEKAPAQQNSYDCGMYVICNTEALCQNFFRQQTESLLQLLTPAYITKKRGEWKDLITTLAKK
SENP6 block – blocks the human protease SENP6; Recombinant SENP6 catalytic domain, aminoluciferin luminescence; inhibition, % at 10 µM; AID 2599; Q9GZR1; hit rate 1.8% among 330,000;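 active = inhibition above about 50% at the single tested dose, limit read from the data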;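 also: plate controls were DMSO wells with enzyme for no effect and DMSO wells lacking enzyme for full effect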
SENP8 block-2 – blocks human SENP8 cleavage of Nedd8 substrate. recombinant SENP8, Nedd8 substrate fluorescence. inhibition, % at 20 µM. hit rate 0.64% among 360,000. AID 602440; in the data active = inhibition mostly above about 40%, no sharp cut-off; inactive = mostly below about 27%
SENP1 FRET inh – SENP1 (human) catalytic domain inhibition | Q9P0U3 | recombinant SENP1 catalytic domain, CyPet-SUMO1-YPet FRET cleavage | inhibition, % at 10 µM | hit rate 0.21% among 360,000;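 active = inhibition at least 30% at 10 µM, raw YFP signal under a set limit, fluorescence ratio 0.5 to 1.5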;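 also: 0% = enzyme with DMSO and 100% = no enzyme wells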
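system = hSENP1 catalytic domain, recombinant | reagent = SFCypet-SUMO1-SFYpet substrate at 25 nM | doses = one dose per compound, 10 µM, 0.5% DMSO | incubation = enzyme reaction for 50 min at room temperature, dark | measured by = FRET, CFP and YFP emission | controls = no-enzyme low, enzyme-DMSO high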
* = called active by the depositor; nt = not tested or not shown.

SMILES	SENP7 inh	UCH37 inh	SENP8 block-1	SENP6 block	SENP8 block-2	SENP1 FRET inh
C/C(=N\NC(=O)c1cc(-c2cccnc2)nc2ccccc12)c1ccc(O)cc1O	8.1	nt	-3.2	1.0	15.7	48.9*
Cc1cc(N2CCCC2)ccc1/C=C1/C(=O)N(C)C(=S)N1C	-7.3	nt	-8.9	7.7	18.3	66.1*
O=C(NN=Cc1ccc(OC(=O)c2ccco2)cc1)c1ccncc1	nt	-3.1	nt	nt	nt	nt
CCc1ccc(S(=O)(=O)/N=C2\C=C(Nc3ccc(O)cc3)C(=O)c3ccccc32)cc1	66.9*	nt	90.7*	89.1*	101.4*	2.6
COc1cc(/C=C2/C(=O)N(c3ccc(Br)cc3)N=C2C)cc(OC)c1OC	19.6	2.9	-8.8	19.5	48.7*	1.5
COC(=O)c1c[nH]c2c1-c1cc(C(=O)OCc3ccccc3)n(S(=O)(=O)c3ccc(C)cc3)c1C(=O)C2=O	nt	nt	nt	nt	104.9*	2.4
CC(C)c1ccc(NC(=S)Nc2cccc3ccccc23)cc1	7.6	0.3	33.4	42.5	-396.0	-33.9
Cc1ccc(-c2nnc(SCC(=O)NN=Cc3ccc(C(=O)O)cc3)n2C2CCCCC2)cc1	nt	5.7	nt	nt	nt	nt
O=C(CNC(=O)c1cccnc1)N=Nc1c(O)[nH]c2c(Br)cc(Br)cc12	10.6	nt	-4.3	8.8	44.3*	0.7
c1csc(-c2ccc3ccccc3n2)c1	80.1*	nt	57.2*	76.4*	-382.2	-3.7
O=C1c2ccccc2-c2onc3c(N4CCN(CCO)CC4)cc(N4CCN(C(=O)c5ccco5)CC4)c1c23	16.2	nt	10.8	19.6	74.7*	32.2*
COc1ccc(NS(=O)(=O)c2cccc(C(=O)NN=Cc3cn(-c4ccccc4)nc3-c3ccccc3)c2)cc1	nt	-31.2	nt	nt	nt	nt
O=C(c1ccc(Cl)cc1)[C@@H]1[C@@H]2C(=O)N(c3ccccc3)C(=O)[C@@H]2C2c3ccccc3C=NN21 (some centres undefined)	2.4	3.7	-8.1	-17.2	11.9	12.8
c1ccc(-c2cncnc2)nc1	-11.1	1.7	-1.0	-9.7	21.6	1.8
CCOC(=O)C(CC)C(C)=NNC(=O)c1ccccc1[N+](=O)[O-] (centres undefined)	nt	1.4	nt	nt	nt	nt
c1csc(-c2nc3ccccc3s2)c1	80.0*	-46.6	78.3*	86.3*	-446.7	0.3
COc1ccc(/C=C2\Oc3cc(OCC(=O)N4CCC[C@H]4C(=O)O)ccc3C2=O)c(OC)c1	4.0	3.3	-2.4	-7.7	-220.4	-20.9
O=[N+]([O-])c1ccc(-c2nc(=S)c3c(o2)CCCC3)cc1	-0.3	7.3	-7.6	-0.2	7.7	3.4
COc1ccc(C=NNc2nccnc2Cl)cc1	nt	8.1	nt	nt	nt	nt
Cn1cccc1C=NNC(=O)Cn1cnc2ccccc21	nt	3.7	nt	nt	nt	nt
O=C(O)c1cccc2c1C(=NNc1ccc([N+](=O)[O-])cc1[N+](=O)[O-])c1ccccc1-2	nt	12.7	nt	nt	nt	nt
COc1ccc(NC(=O)ON=C2CCCc3ccc(OC)cc32)cc1	nt	-0.5	nt	nt	nt	nt
O=C(/C=C/c1cccs1)N1CCc2ccccc21	97.8*	10.5	93.4*	-3.4	32.9	1.2
O=C(O)CCC(=NNc1ccc(Cl)cc1)c1cccs1	nt	1.9	nt	nt	nt	nt
CCOc1cc(C=NNC(=S)Nc2ccccc2C(F)(F)F)ccc1OCC(=O)N1CCOCC1	nt	6.1	nt	nt	nt	nt
SMILES	SENP7 inh	UCH37 inh	SENP8 block-1	SENP6 block	SENP8 block-2	SENP1 FRET inh
Cc1ccc(SCc2cc(=O)[nH]c(N3CCN(C)CC3)n2)cc1	5.3	27.5*	-1.4	1.3	35.5	0.3
CCCCCC1CC1C(=O)NN=Cc1ccc(N(C)C)cc1 (centres undefined)	nt	-30.3	nt	nt	nt	nt
Nc1nc2ccccc2n1C(=O)c1cccs1	74.2*	nt	58.3*	11.3	-44.7	-3.7
Cc1cc(C)c(NC(=O)c2ccc3c(c2)C(=O)N(Cc2cccnc2)C3=O)c(C)c1	-5.0	2.2	-6.6	-9.1	8.9	-0.9
O=C(Nc1c[nH]c(=O)[nH]c1=O)c1cccc([N+](=O)[O-])c1	-7.3	1.8	-4.9	-36.3	22.3	-1.1
COc1ccc(C2=C(Nc3ccccc3)c3ccccc3C2=O)cc1	3.9	0.7	-3.2	-2.3	22.3	3.2
CSCC[C@H](NC(=O)C1CCC(CNC(=O)[C@@H](N)Cc2ccccc2)CC1)C(=O)O (some centres undefined)	nt	1.9	nt	nt	nt	nt
CC(=O)C(=NNc1ccccc1)Sc1nnc(C(O)c2ccccc2)n1-c1ccccc1 (centres undefined)	nt	9.4	nt	nt	nt	nt
O=[N+]([O-])c1ccc(S(=O)(=O)Nc2nc(-c3ccccc3)cs2)cc1	-0.1	2.2	0.7	22.2	10.3	2.2
CCC(C)C(=O)N1c2ccccc2C(=C2SC(C(=O)OC)=C(C(=O)OC)S2)C(=S)C1(C)C (centres undefined)	4.1	6.7	-4.7	-12.5	55.6*	4.0
CN(C)c1ccc(C=NNC(=O)c2ccc(-n3cnnn3)cc2)cc1	nt	-2.0	nt	nt	nt	nt
CCC(=O)NC(c1ccc(C)cc1)c1cc([N+](=O)[O-])c2cccnc2c1O (centres undefined)	nt	9.4	nt	nt	57.6*	-2.0
CC(=O)Nc1ccc2c(c1)C(=O)c1ccccc1C2=O	12.0	3.1	-8.6	-14.1	17.5	0.7
O=c1/c(=C\c2cc([N+](=O)[O-])cc([N+](=O)[O-])c2O)sc2nc3ccccc3n12	-8.6	nt	1.9	14.6	17.1	91.3*
CC1(C)N([O-])c2cc([N+](=O)[O-])ccc2[N+]1=O	13.5	57.4*	11.2	10.6	nt	nt
O=C(O)c1cc(NN=Cc2ccc(N3CCOCC3)s2)ccc1Cl	nt	13.3	nt	nt	nt	nt
O=C(O)c1ccc(N/N=C/C2=Cc3ccccc3OC2)cc1	98.9*	nt	98.0*	100.6*	-231.1	-81.0
Cc1ccc(S(=O)(=O)N(CC(=O)NN=Cc2ccco2)Cc2ccccc2)cc1	nt	3.9	nt	nt	nt	nt
COc1cc(/C=C(\C#N)c2nc3ccc(C)cc3[nH]2)cc([N+](=O)[O-])c1O	nt	24.2*	nt	nt	10.5	-24.4
COc1ccc(/C=C(\C#N)c2nc3ccccc3[nH]2)cc1O	43.2	nt	37.9	56.5*	-169.3	-71.8
COc1ccc(-n2nc3c(N4CCC(C(=O)N5CCC(C)CC5)CC4)nnc(C)c3c2C)cc1	12.0	-31.6	-5.6	-6.6	-388.6	68.0*
COc1cc(/C=C2\CC(C(C)(C)C)C/C(=C\c3cc(OC)c(OC)c(OC)c3)C2=O)cc(OC)c1OC (centres undefined)	2.2	5.3	-1.0	0.7	20.7	37.3*
O=C(Nc1cccc(-c2nc3ccccc3[nH]2)c1)c1cccc(NC(=O)c2ccco2)c1	3.6	-39.4	2.4	9.0	14.9	0.2
O=c1c2c3nc4ccccc4nc3n(N=Cc3ccccn3)c2ncn1-c1ccccc1	nt	-15.2	nt	nt	nt	nt
Cc1ccc(NC(=S)C2=C(O)c3sccc3N(C)S2(=O)=O)cc1	-13.1	24.0*	-1.1	4.3	-41.8	-38.9
COc1cc(OC)c(C2CC(=O)N3CN(c4ccccc4)CSC3=C2C#N)cc1OC (centres undefined)	8.0	4.9	0.6	12.1	0.1	-28.4
O=C(O)CN1C(=O)/C(=C\c2cc(Br)ccc2OCc2ccc([N+](=O)[O-])cc2)SC1=S	-5.7	20.4*	-5.1	7.9	20.0	4.7
COc1ccc2c(c1)c(C(=O)CN1CCC3(CC1)OCCO3)c(C)n2C	-4.0	27.4*	-3.7	-15.0	20.3	4.5
CCCCNC(=O)c1sc(=S)n2c1[nH]c(=O)c1ccc(C(=O)NCCc3ccc(OC)c(OC)c3)cc12	3.1	12.8	4.0	8.8	7.4	44.6*

High-throughput results: PubChem, several laboratories
